Nine compounds from ChEMBL document CHEMBL1132688, “Synthesis of a series of 4-benzyloxyaniline analogues as neuronal N-type calcium channel blockers with improved anticonvulsant and analgesic properties” (J Med Chem, 1999) can be followed below.

Series [1] can be described thus: solubility at pH 4. Conditions: buffer. It counts as physicochemical.
Series [2] is described as follows: solubility at pH 7.4. In kind it is physicochemical. Conditions: buffer. Put shortly:
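DMSO solution diluted 20-fold into PBS with 25 mM potassium phosphate pH 7.4 (final 5% DMSO) to precipitate; stirred 1 h at 22 °C, centrifuged 20000g 5 min; supernatant quantified by HPLC against DMSO standard.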

For series [3], the species on record is Mus musculus. Kind of series: Anticonvulsant activity against audiogenic seizure model using DBA/2 mice. It counts as functional. Put shortly:
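Male DBA/2 mice, 3–4 weeks old (6.5–12 g, 20–23 days); iv dosing into retro-orbital sinus, tested 15 or 45 min later. Sound stimulus in enclosed chamber until tonic extension or max 60 s. Tonic seizure occurrence used for ED50 by probit analysis; each mouse used once per time/dose point.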

Series [4] has as its target Voltage-dependent N-type calcium channel subunit alpha-1B (Homo sapiens, UniProt Q00975). The series is described as follows: Inhibition of N-type calcium channels in IMR32 human neuroblastoma cells. In kind it is functional. Put shortly: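 Differentiated IMR32 cells (dibutyryl cAMP 1 mM + BrdU 2.5 μM, 7–13 days), Indo-1 AM loaded; 10 min compound preincubation at 30 °C with 5 μM nitrendipine; high-K+ depolarization, fluorescence ratio 400/490 nm (ex 350 nm). Percent inhibition of K+-evoked Ca2+ rise; IC50 from five-point curves, four-parameter logistic fit.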

For series [5], the system named is Mus musculus. Kind of series: Anticonvulsant activity at 30 mg/kg tested against audiogenic seizure model using DBA/2 mice. In kind it is functional. Put shortly:
(§1)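 Male DBA/2 mice, 3–4 weeks old (6.5–12 g, 20–23 days), n = 5 per dose, given iv into retro-orbital sinus; tested 15 or 45 min post-dose with sound stimulus until tonic extension or max 60 s. Value is percentage of mice without tonic seizure.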

The subject of series [6] is Mus musculus. Kind of series: Anticonvulsant activity at 10 mg/kg tested against audiogenic seizure model using DBA/2 mice. It counts as functional. Summed up: as §1

In brackets after ≈: the same amount, converted by molar mass.

Voltage-dependent N-type calcium channel subunit alpha-1B, sequence (Q00975 whole entry): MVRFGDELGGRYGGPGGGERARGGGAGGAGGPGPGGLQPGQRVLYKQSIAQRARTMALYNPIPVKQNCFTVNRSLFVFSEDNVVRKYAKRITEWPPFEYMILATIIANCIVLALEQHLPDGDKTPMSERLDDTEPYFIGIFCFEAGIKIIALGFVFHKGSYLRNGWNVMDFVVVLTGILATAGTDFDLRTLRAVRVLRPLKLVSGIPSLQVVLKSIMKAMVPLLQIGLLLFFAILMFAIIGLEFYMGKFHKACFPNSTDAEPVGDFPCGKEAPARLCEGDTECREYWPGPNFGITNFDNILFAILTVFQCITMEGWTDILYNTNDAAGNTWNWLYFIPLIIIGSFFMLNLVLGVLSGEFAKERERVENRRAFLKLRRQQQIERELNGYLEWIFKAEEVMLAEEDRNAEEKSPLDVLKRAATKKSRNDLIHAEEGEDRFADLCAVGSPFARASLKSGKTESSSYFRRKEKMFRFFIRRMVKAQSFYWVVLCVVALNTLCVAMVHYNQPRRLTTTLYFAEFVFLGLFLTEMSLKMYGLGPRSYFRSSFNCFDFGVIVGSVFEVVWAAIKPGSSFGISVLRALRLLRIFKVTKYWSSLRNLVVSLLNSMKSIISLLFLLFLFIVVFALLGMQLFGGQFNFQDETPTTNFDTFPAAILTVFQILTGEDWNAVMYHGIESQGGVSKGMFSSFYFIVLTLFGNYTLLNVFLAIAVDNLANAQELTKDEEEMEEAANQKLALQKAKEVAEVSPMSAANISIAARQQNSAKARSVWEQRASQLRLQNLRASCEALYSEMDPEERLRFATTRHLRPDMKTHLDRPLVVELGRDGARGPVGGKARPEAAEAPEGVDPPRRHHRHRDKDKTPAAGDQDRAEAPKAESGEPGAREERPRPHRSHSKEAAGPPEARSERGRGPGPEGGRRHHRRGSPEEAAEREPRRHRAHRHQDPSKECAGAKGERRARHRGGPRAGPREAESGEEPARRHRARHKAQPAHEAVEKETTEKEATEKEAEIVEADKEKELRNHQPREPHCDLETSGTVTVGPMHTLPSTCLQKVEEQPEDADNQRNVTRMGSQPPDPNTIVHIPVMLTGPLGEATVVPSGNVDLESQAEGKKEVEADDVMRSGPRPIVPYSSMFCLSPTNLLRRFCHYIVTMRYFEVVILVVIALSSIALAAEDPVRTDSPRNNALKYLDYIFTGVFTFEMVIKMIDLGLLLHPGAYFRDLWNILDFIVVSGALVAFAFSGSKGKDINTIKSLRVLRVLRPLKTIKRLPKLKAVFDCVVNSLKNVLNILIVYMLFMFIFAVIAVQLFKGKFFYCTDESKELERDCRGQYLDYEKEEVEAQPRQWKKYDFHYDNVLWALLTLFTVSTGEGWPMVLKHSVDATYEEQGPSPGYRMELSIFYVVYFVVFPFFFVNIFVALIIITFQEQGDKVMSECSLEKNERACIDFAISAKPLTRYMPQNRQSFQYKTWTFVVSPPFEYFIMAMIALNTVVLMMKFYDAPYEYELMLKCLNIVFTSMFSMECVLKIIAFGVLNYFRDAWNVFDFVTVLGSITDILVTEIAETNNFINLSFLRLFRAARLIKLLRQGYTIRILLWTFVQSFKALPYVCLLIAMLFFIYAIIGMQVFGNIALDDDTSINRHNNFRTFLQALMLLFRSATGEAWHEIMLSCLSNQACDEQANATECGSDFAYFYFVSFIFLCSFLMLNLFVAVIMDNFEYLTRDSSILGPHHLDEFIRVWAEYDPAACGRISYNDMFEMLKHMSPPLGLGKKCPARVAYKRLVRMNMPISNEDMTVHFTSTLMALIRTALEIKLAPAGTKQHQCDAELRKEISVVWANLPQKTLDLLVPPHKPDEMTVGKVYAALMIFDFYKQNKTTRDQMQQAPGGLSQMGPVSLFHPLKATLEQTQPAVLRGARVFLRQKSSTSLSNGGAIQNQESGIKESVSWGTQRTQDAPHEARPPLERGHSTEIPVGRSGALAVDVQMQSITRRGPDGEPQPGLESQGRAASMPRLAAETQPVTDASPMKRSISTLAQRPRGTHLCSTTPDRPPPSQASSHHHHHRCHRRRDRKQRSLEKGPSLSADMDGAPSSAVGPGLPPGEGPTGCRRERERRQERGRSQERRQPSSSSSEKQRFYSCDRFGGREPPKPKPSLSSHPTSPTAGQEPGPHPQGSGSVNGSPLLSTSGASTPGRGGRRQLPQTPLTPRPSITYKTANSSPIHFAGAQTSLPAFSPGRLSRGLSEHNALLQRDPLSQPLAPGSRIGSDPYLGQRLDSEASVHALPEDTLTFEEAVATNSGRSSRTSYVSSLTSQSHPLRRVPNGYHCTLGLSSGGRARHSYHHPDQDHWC

Consider `CC(C)=CCN(c1ccc(OCc2ccccc2)cc1)C1CCN(C(=O)[C@@H](N)CC(C)C)CC1`, for which the solubility (commonly the dissolved amount per volume that the medium holds) in series [1] was 100000 µM (≈ 46400 µg/mL); in series [2] it was 87 µM (≈ 40.3 µg/mL). The 50% effective dose (ED50) (as a rule, the dose at which the effect has come halfway, by size or by number of responders) in series [3] was 6 mg/kg. In series [4], the half-inhibitory concentration (IC50) (commonly the concentration needed to halve the response being measured) was determined as 0.67 µM.

As for `CCN(c1ccc(OCc2ccccc2)cc1)C1CCN(C(=O)[C@H](CC(C)C)NC(=O)N2CCCCCC2)CC1`, the Anticonulsant activity in series [5] was 0%.

For the compound `CC(C)=CCN(C[C@H](C)NC(=O)[C@H](CC(C)C)NC(=O)N1CCCCCC1)c1ccc(OCc2ccccc2)cc1`, the IC50 in series [4] was 1 µM.

In series [6], `CC(C)=CCN(c1ccc(OCc2ccccc2)cc1)C1CCN(C(=O)[C@H](CC(C)C)NCCC(C)C)CC1` gave an Anticonulsant activity of 20%.

Turning to `CC(C)=CCN(c1ccc(OCc2ccccc2)cc1)C1CCNCC1`, the 50% inhibitory concentration (IC50) in series [4] amounted to 4.7 µM.

In series [5], `CC(C)=CCN(c1ccc(OCc2ccccc2)cc1)C1CCN(C(=O)[C@H](CC(C)C)NC(=O)N2CCCCCC2)CC1` registered an Anticonulsant activity of 0%.

With `CC(C)=CCN(c1ccc(OCc2ccccc2)cc1)C1CCCN(C(=O)[C@H](CC(C)C)NC(=O)N2CCCCCC2)C1` (stereo partly drawn), in series [4], the IC50 stood at 1.5 µM.

In series [2], `CC(C)C[C@H](NC(=O)N1CCCCCC1)C(=O)N1CCC(N(CCC(C)O)c2ccc(OCc3ccccc3)cc2)CC1` (stereo partly drawn) showed a solubility of 4 µM (≈ 2.37 µg/mL). In addition, the 50% inhibitory concentration (IC50) in series [4] turned out to be 4.6 µM.

In the case of `CC(C)C[C@H](NC(=O)N1CCCCCC1)C(=O)N1CCC(Nc2ccc(OCc3ccccc3)cc2)CC1`, the Anticonulsant activity in series [5] is listed as 60%.
